This is a sample that favours compounds with a hit; in the whole collection about 2.1% have one here.
EP2 modulator – EP2 receptor modulators, cAMP readout, primary screen, cell-based, HTRF cAMP, PGE2 stimulation; induction, % at 25 µM; EP2-expressing cells, cAMP HTRF FRET, PGE2 co-stimulation; AID 940, 2007; hit rate 0.83% among 260,000; Prostaglandin E2 receptor EP2 subtype (Homo sapiens), P43116;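 active = compounds whose cAMP rise, as percent of the full-agonist control response, exceeds 60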;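 note: rat C6 glioma line stably carrying human EP2 under a CMV promoter; the protocol text gives 20 µM as final concentration; 100% = response of wells given 1 µM PGE2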
Target sequence (P43116 whole entry, looked up): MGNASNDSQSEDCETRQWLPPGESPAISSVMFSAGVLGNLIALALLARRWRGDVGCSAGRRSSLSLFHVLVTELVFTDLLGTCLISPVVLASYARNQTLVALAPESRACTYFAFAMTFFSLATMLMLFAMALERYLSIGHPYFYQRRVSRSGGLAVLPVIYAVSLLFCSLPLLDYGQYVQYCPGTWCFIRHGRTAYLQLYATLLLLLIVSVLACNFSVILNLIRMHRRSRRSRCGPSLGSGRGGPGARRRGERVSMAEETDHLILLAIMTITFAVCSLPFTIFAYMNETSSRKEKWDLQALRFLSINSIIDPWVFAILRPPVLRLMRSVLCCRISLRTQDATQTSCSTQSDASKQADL
KLK5 inh – human KLK5 protease inhibitors, primary screen, biochemical, 1536-well; Kallikrein-5 (Homo sapiens), Q9Y337; recombinant hK5, fluorogenic AMC substrate cleavage; inhibition, % at 5 µM; hit rate 0.59% among 210,000; AID 873, 2007;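 active = inhibition of 40% or more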;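 note: 0% = enzyme controls without compound and 100% = no-enzyme blanks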
Target sequence (Q9Y337 67-293 limits assumed): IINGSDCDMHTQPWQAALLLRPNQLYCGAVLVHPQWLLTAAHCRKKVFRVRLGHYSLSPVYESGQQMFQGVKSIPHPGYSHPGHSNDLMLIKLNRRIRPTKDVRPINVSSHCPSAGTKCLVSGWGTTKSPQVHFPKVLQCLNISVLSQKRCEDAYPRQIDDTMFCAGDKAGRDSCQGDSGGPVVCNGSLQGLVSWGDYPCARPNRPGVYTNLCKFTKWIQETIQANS
FXIa inh 1536 – human FXIa protease inhibitors, primary screen, biochemical, 1536-well; AID 798, 2007; Coagulation factor XI (Homo sapiens), P03951; hit rate 0.14% among 220,000; purified FXIa, Boc-Glu-Ala-Arg-AMC fluorogenic substrate; inhibition, % at 5 µM;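 active = inhibition of at least 40%; inactive = inhibition below 40%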;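 note: fluorescence of freed AMC excited at 355 nm; 0% = enzyme without compound and 100% = no enzyme blank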
thrombin 1536 – human alpha-thrombin inhibitors, primary screen, counter-screen for coagulation protease inhibitor project, biochemical, 1536-well, fluorogenic AMC substrate; Prothrombin (Homo sapiens), P00734; Boc-VPR-AMC fluorogenic substrate cleavage; inhibition, % at 5 µM; hit rate 0.26% among 220,000; AID 1046, 2008;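 active = inhibition at or above 40%; inactive = inhibition below 40%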;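 note: 0% = enzyme with no compound and 100% = wells without enzyme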
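System: Human alpha-thrombin protein | Medium: pH 7.5 Tris (50 mM) with NaCl 150 mM, Tween 20 0.05% | Times: Enzyme reaction carried out at room temperature | Detection: AMC fluorescence, 355/460 nm | Evaluation: Percent inhibition scaled between no-compound controls and no-enzyme blanks | Benchmarks: Enzyme without compound as high, wells lacking enzyme as low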
FXIIa inh – human FXIIa protease inhibitors, primary screen, biochemical, 1536-well; Coagulation factor XII (Homo sapiens), P00748; purified FXIIa, Boc-QGR-AMC fluorogenic substrate, 2 h; inhibition, % at 5 µM; hit rate 0.3% among 220,000; AID 800, 2007; in the data active = inhibition above about 40%;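 note: 0% = enzyme with no compound and 100% = blank without enzyme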
PGE2 EP2 inh – human EP2 receptor antagonists, primary screen, TR-FRET cAMP, C6 glioma cells | hit rate 0.52% among 260,000 | inhibition, % at 25 µM | AID 1422, 2008 | C6 glioma cells expressing human EP2; cells stimulated with saturating PGE2;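 active = percent inhibition above 40 after rounding to a whole number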;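 note: rat C6 glioma host cells with rolipram phosphodiesterase inhibitor present; the protocol text gives 20 µM as final concentration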
Numbers without * were called inactive; . = no result shown.

SMILES	EP2 modulator	KLK5 inh	FXIa inh 1536	thrombin 1536	FXIIa inh	PGE2 EP2 inh
Cc1cc(F)ccc1NCc1cccnc1	5.7	2.2	-7.1	-2.7	-0.2	1.5
COc1ccc(C(=O)NCCCc2nc3ccccc3n2Cc2cc(C)ccc2C)cc1OC	24.9	-6.6	7.2	0.4	11.8	15.4
Cn1cc(C(=O)c2ccc(Cl)cc2Cl)cc1C(=O)N/N=C(\N)COc1ccc(F)cc1	-3.0	-111.2	-0.6	75.7*	9.2	17.3
O=C1c2ccccc2NC(c2c(Cl)cccc2Cl)N1Cc1ccccc1 (stereo not given)	26.1	5.8	-1.1	5.8	15.7	3.9
CCN1CCCC1CN(Cc1cc2cccc(C)c2[nH]c1=O)C(=O)Nc1ccccc1OC (stereo not given)	-29.5	.	.	.	.	13.0
CCc1ccc2[nH]c(=O)c(CN(CCN(C)C)C(=S)Nc3ccc(OC)cc3)cc2c1	-41.7	.	.	.	.	11.5
Cc1ccc2nc(-c3ccc(NC(=O)c4ccc(N)cc4)c(S(=O)(=O)O)c3)sc2c1	-11.6	.	.	.	.	45.9*
CCN1/C(=C/c2ccc3cc(C)ccc3[n+]2CC)Sc2cc(C)ccc21	-71.9	-0.4	4.7	10.3	10.8	80.3*
C#CCOc1nc(Nc2cccc([N+](=O)[O-])c2)nc(OCC#C)n1	1.7	21.5	5.2	5.4	41.0*	4.7
Cc1ccccc1NNC(=O)C(=O)NNc1ccccc1C	-14.7	50.2*	16.1	18.0	34.3	5.0
O=C(CNC1CCCCCC1)Nc1ccccc1N1CCCCC1	-17.3	-7.0	-6.4	-4.8	5.1	8.0
CCOc1ccc(OCC)c(NC(=O)CN2CCN(c3cccc(C)c3)C(C)C2)c1 (stereo not given)	58.3	-11.6	4.8	3.3	15.7	.
O=C(O)c1ccccc1SCC(=O)N1CCOCC1	-0.4	28.9	32.7	40.9*	17.9	5.7
CCOC(=O)CSc1nnc(-c2cccnc2)o1	13.3	-7.0	7.5	3.3	10.3	8.6
NC(=O)NC(c1ccccc1)c1cccc2ccccc12 (stereo not given)	13.1	-4.9	2.3	-3.3	12.2	-4.1
CCO/C=C1/C(=O)N(C(C)=O)c2ccccc21	20.9	-6.6	8.1	1.3	12.3	3.9
Cc1onc(-c2ccccc2Cl)c1C(=O)OCc1cnc(Cl)s1	64.1*	-29.9	-6.9	-5.1	-10.5	4.8
C=CCn1c(=O)c(C(=O)Nc2ccccc2Br)c(O)c2ccccc21	4.8	.	.	.	.	4.3
CCc1ccc2c(c1)N(C[C@H](C)CN(C)C)c1ccccc1S2	-12.9	.	.	.	.	43.9*
COc1ccc(/C=C/C(=O)NC(=S)Nc2ccc(S(=O)(=O)Nc3nccnc3OC)cc2)cc1	-11.3	-2.7	3.3	-2.0	11.3	40.4*
C/C(=N\NS(=O)(=O)c1ccc(Cl)c([N+](=O)[O-])c1)c1cc2ccccc2o1	-11.3	0.8	-7.1	-1.3	0.7	14.2
O=C(CSc1nnc(CNc2ccc(F)cc2)n1Cc1ccccc1)NCc1ccccc1	-9.1	-8.3	6.4	-0.6	13.5	14.3
Cc1cc2ccccc2n2c(SCC(=O)Nc3nc4c(s3)CCCC4)nnc12	-21.0	.	.	.	.	18.1
Cc1sc(NC(=O)CCn2cnc3ccccc3c2=O)nc1-c1ccc(Cl)cc1	22.3	.	.	.	.	7.0
CCOCCCNC(=O)Cn1nc(C)n2c(cc3ccsc32)c1=O	-6.9	.	.	.	.	.
SMILES	EP2 modulator	KLK5 inh	FXIa inh 1536	thrombin 1536	FXIIa inh	PGE2 EP2 inh
Cc1ccc2[nH]c(=O)c(CN(Cc3ccco3)C(=S)Nc3cccc(Cl)c3)cc2c1	-25.6	.	.	.	.	1.5
O=C(C[C@@H]1C=Cc2ccccc2N1C(=O)c1ccccc1)c1ccccc1	38.4	.	.	.	.	58.8*
S=c1nc[nH]c2c1cnn2-c1ccccc1	71.0*	-7.9	6.2	5.1	4.7	9.4
C=CCn1c(=O)c2c(nc3n2CCN3c2cccc(Cl)c2C)n(C)c1=O	8.8	4.2	2.0	-19.7	-2.0	6.3
Cc1cc(C(F)(F)F)n2nc(C(=O)N3C4CCC3CC(c3ccc(F)cc3)C4)cc2n1 (stereo not given)	2.0	.	.	.	.	8.9
CCOC(=O)CSc1snnc1-c1ccccc1	24.4	-15.1	-8.7	-4.8	58.3*	13.2
CN1CCN(CCNC(=O)c2cn(Cc3ccccc3F)nn2)CC1	-7.1	20.1	28.7	15.2	60.1*	7.8
COc1ccccc1-n1c2c(cc(C(=O)N3CCC(C)CC3)c1=O)C(=O)CC(C)(C)C2	12.5	52.3*	17.4	10.3	37.9	6.9
CC(NC(=O)CSc1nc(-c2ccco2)cc(C(F)(F)F)n1)c1ccccc1 (stereo not given)	-106.3	.	.	.	.	19.1
CN(C)Cc1ccccc1Sc1ccccc1Br	32.8	-13.2	8.6	-2.5	12.7	10.6
COCCn1c(=O)n(CC(N)=O)c2cccnc21	11.4	.	.	.	.	.
Cc1ccc(C(=O)C(NC(=O)c2ccco2)N2CCOCC2)cc1 (stereo not given)	1.1	43.6*	-1.7	14.5	-2.3	1.6
O=C(c1noc2c1CCc1ccccc1-2)N1CCc2ccccc2C1	-12.7	29.9	6.7	20.7	23.4	7.1
Cc1ccc(Cn2cc(/C=N/NC(=O)Cc3nnc(NC(=O)c4ccc(C)cc4)s3)c3ccccc32)cc1	6.3	9.8	27.6	31.4	40.1*	9.2
COC(=O)CSC1=NS(=O)(=O)c2ccccc21	-15.6	-20.6	-0.1	-10.0	5.7	114.2*
CCOC(=O)C(CC)(CCC(=O)OC)c1csc(Nc2ccccc2O)n1 (stereo not given)	8.4	18.6	21.3	65.9*	21.0	7.3
Cn1cc(C(=O)c2ccc(Cl)cc2Cl)cc1C(=O)N/N=C(\N)COc1ccc(Cl)cc1	-1.1	-8.8	2.0	0.4	8.6	6.6
Cn1c(=O)oc2cc(S(=O)(=O)NC3(c4ccccc4F)CC3)ccc21	-83.1	.	.	.	.	7.3
[N-]=[N+]=CC(=O)C(c1ccccc1)(c1ccccc1)c1ccccc1	75.7*	3.4	3.5	-0.3	6.3	8.4
CN(C)CCCCN1CCc2c(n(C)c3ccccc23)C1=O	-25.7	.	.	.	.	50.0*
CCN(CC)C(=O)CN1C(=O)COc2ccccc21	41.1	.	.	.	.	4.9
Cc1sc2ncn3c(SCc4ccc(Cl)cc4)nnc3c2c1C	-1.6	.	.	.	.	15.9
S=c1[nH]nc(-c2cccs2)n1/N=C/c1cn(-c2ccccc2)nc1-c1cccs1	85.6*	2.8	1.9	-2.4	2.3	7.4
